Source: PubChem BioAssay (The Scripps Research Institute Molecular Screening Center)
Rows were chosen to be rich in hits. Some 1.9% of all compounds tested hit in one or more screens of this group.
NPY1 pot ag: NPY-Y1 receptor potentiators or agonists, primary screen, cell-based. NPY-Y1 expressing cells, potentiator/agonist activation. activation, % at 3.6 µM. actives 0.37% (n = 220,000). Neuropeptide Y receptor type 1 (Homo sapiens), P25929; in the data active = activation above about 33%, passing the limit was not always enough;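 also: cells stimulated with NPY at EC10 then isoproterenol at EC100; 0% = low agonist plus stimulus and 100% = saturating agonist plus stimulus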
Target sequence (P25929 whole entry, looked up): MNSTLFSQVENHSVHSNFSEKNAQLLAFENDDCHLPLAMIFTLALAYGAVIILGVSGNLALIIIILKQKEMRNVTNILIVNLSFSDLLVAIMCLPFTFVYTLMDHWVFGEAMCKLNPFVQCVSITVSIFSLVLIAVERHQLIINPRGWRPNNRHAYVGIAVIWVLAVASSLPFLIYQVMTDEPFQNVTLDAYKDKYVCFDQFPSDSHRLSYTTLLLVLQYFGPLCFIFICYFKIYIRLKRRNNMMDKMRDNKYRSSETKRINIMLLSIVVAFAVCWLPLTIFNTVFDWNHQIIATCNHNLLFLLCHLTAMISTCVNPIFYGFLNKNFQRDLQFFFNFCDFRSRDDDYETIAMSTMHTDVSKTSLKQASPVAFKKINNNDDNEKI
NPY Y1 blocker: NPY-Y1 receptor antagonists, primary screen, cell-based; Neuropeptide Y receptor type 1 (Homo sapiens), P25929; HEK293-CNG Y1 cells, membrane potential fluorescence; NPY at EC95, then isoproterenol; inhibition, % at 3.6 µM; actives 1% (n = 200,000); AID 1040, 2008;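 active = inhibition above the campaign mean inhibition of all tested compounds plus 3 SD, cut at about 20% in these data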;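 also: 0% = DMSO wells given NPY plus isoproterenol and 100% = isoproterenol alone without NPY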
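System: HEK293 cells with Y1 receptor plus CNG channel / Probe or stimulus: NPY 25 nM then isoproterenol 1 µM plus Ro 20-1724 25 µM / Compound: one concentration, 3.6 µM, in 0.4% DMSO / Schedule: compound incubation 1 h at room temperature, readout 45 min post-stimulation / Measured by: membrane potential fluorescence / Read-out: % inhibition of NPY effect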
NPY2 pot ag: NPY-Y2 potentiators or agonists, primary screen, cell-based. Neuropeptide Y receptor type 2 (Homo sapiens), P49146. cells expressing NPY-Y2, potentiator/agonist read-out. activation, % at 3.6 µM. actives 0.45% (n = 220,000); in the data active = activation above about 27%;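 also: cells stimulated with NPY near EC25 plus isoproterenol at EC100; 0% = vehicle plus submaximal agonist and 100% = vehicle plus saturating agonist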
NPY Y2 blocker: NPY-Y2 receptor antagonists, primary screen, cell-based | Neuropeptide Y receptor type 2 (Homo sapiens), P49146 | NPY-Y2 expressing cells, antagonist mode | inhibition, % at 2.7 µM | actives 0.99% (n = 140,000) | AID 793, 2007; in the data active = inhibition above about 17%;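 also: 0% = vehicle with agonist challenge and 100% = reference antagonist with challenge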
NPY1 antag ctr: NPY-Y1 receptor antagonists, selectivity check, counter-screen for NPY-Y2 antagonist project, cell-based; shares compounds with NPY Y2 blocker; cell-based NPY-Y1 antagonism counterscreen; inhibition, % at 3.6 µM; actives 19% (n = 710); AID 1256, 2008; in the data active = inhibition above about 20%;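 also: cells challenged with NPY then isoproterenol with cAMP sensed through a CNG channel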
NPY-Y2 ant conf: NPY-Y2 receptor antagonists, retest of hits, confirmation, HEK293-CNG cells, membrane potential fluorescence, triplicate; actives 32% (n = 710); AID 1257, 2008; shares compounds with NPY Y2 blocker; inhibition, % at 2.8 µM; HEK293 NPY-Y2 CNG channel;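 active = mean inhibition of triplicate wells above the hit cutoff set in the primary screen, cut at about 17% in these data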;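 also: 0% = DMSO with NPY challenge and 100% = BIIE0246 high control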
An asterisk follows results filed as active; / = no result shown.

SMILES	NPY1 pot ag	NPY Y1 blocker	NPY2 pot ag	NPY Y2 blocker	NPY1 antag ctr	NPY-Y2 ant conf
Nn1c(Cc2cccc3ccccc23)nnc1SCc1c(Cl)cccc1Cl	-29.0	1.5	-22.7	20.3*	16.5	40.5*
CC(C)c1ccc(NC(=O)c2snc3ccc(Cl)cc23)cc1	-3.5	5.5	-3.7	26.1*	8.8	10.1
COC(=O)CNC(c1ccccc1)c1cc(C)ccc1NS(=O)(=O)c1ccc(C)cc1 (stereo not given)	-12.3	5.9	1.4	7.7	/	/
O=c1c2ccccc2nc(SCc2cccc(F)c2)n1Cc1ccco1	-20.6	17.6	-2.2	19.3*	8.8	12.7
COc1cc(C(C(=O)NC2CCCCC2)N(Cc2ccco2)C(=O)c2cnccn2)cc(OC)c1OC (stereo not given)	3.4	5.9	2.8	/	/	/
O=C(NCC1CCCN(Cc2ccc3nonc3c2)C1)c1cccc(C(F)(F)F)c1 (stereo not given)	-5.3	5.4	5.4	/	/	/
COC(=O)c1ccc(CC(=O)c2ccc(O)cc2O)o1	22.6	-5.3	24.2	0.7	/	/
CC(C)CCC(C)N=Cc1c(O)n(Cc2ccccc2)c(=O)c2ccccc12 (stereo not given)	-19.8	13.7	-3.0	21.3*	26.6*	20.8*
COc1ccccc1Oc1ccc2c(c1)C(=O)N(c1ccc(O)cc1)C2=O	18.9	3.6	23.4	18.0*	4.0	13.7
COC(=O)c1cc(-c2ccc(OC)c(OC)c2)on1	-36.5	12.2	-23.5	28.1*	27.6*	50.2*
CC(C)CCNC(=O)NC(=O)CSc1ncccn1	7.5	-5.2	-7.2	/	/	/
COc1cc(/C=N/n2cnnc2)ccc1OCc1ccc(C)cc1	-41.6	18.5	-19.8	39.7*	16.1	31.8*
COc1ccc(Oc2cccc(Cl)c2CNC(=O)CCCC(=O)O)cc1	6.7	/	2.1	/	/	/
O=C(Cn1nnc2ccccc21)c1ccc(Cl)cc1	-6.8	/	3.3	/	/	/
O=C(CCC1CCCN(C(=O)c2ccc3[nH]ccc3c2)C1)N1CCN(c2ccccn2)CC1 (stereo not given)	1.9	4.3	-12.5	/	/	/
CCOC(=O)N1CCN(CC(O)COC2CC(C)CCC2C(C)C)CC1 (stereo not given)	-22.4	6.9	-24.3	4.5	/	/
CN1CCC(OC(c2ccccc2)c2ccccc2)CC1	-14.9	-0.6	-9.1	1.8	/	/
Cc1ccc(CSCCNC(=O)c2ccc(N(C)S(=O)(=O)c3ccccc3)cc2)cc1	-35.6	4.9	-25.8	17.9*	10.3	14.7
COc1ccccc1Cn1c(-c2ccccc2OC)nc2ccccc21	19.7	-0.6	-9.7	7.8	/	/
CC12CCC(C/C1=N/O)C2(C)CBr (stereo not given)	6.7	/	-1.0	/	/	/
CCN(C(=O)CN1CCOCC1)C1(C)C(=O)c2ccccc2C1=O	0.3	-0.9	0.5	1.2	/	/
COC(=O)c1ccc(OCC2c3cc(OC)c(OC)cc3CCN2C(C)=O)cc1 (stereo not given)	-10.8	1.8	0.6	/	/	/
CCCn1nnnc1NC(=O)COc1ccc(Cl)c(C)c1	-31.4	7.9	-9.8	5.0	/	/
Brc1cccc(-c2nnc(-c3ccccc3)o2)c1	-28.5	19.8	-3.2	17.9*	13.7	13.2
Cc1cccc(OCCCOc2cccc3cccnc23)c1C	-11.2	9.7	-20.6	21.0*	6.7	10.3
SMILES	NPY1 pot ag	NPY Y1 blocker	NPY2 pot ag	NPY Y2 blocker	NPY1 antag ctr	NPY-Y2 ant conf
COc1ccc(Cn2nnnc2C(c2cccs2)N2CCN(c3ccccc3)CC2)cc1 (stereo not given)	-12.2	12.2	-7.8	18.7*	12.8	6.8
Cc1ccnc(NS(=O)(=O)c2cc(C(F)(F)F)ccc2Cl)c1	17.1	/	-13.2	/	/	/
CCOC(=O)Cn1nc(-c2ccccc2)c2cnc3ccc(CC)cc3c21	2.3	3.6	5.6	26.2*	20.1	12.8
Cc1cc(/C=N/n2cnnc2)c(C)n1-c1ccc(OCc2ccc(Cl)cc2Cl)cc1	-57.8	8.2	-9.0	22.1*	21.2*	23.7*
CC(C)Cn1c(/C=C/c2ccccc2)nc2ccccc21	-35.3	8.8	-18.0	17.7*	13.2	15.9
O=C1NCCN/C1=C\C(=O)c1ccc(Br)cc1	26.4	/	10.2	/	/	/
O=C(CN1CCCCC1)Nc1ccc(Br)cc1[N+](=O)[O-]	-14.3	14.2	0.7	/	/	/
O=C(c1ccco1)N(CCCN1CCOCC1)c1nc(-c2ccc(F)cc2)cs1	-30.3	9.4	-15.5	19.0*	15.7	12.9
CC/C(=N\OC(=O)c1ccc(OC(C)C)cc1)c1ccc(C)cc1	-11.8	12.1	-18.0	20.1*	9.9	14.2
Cc1cc(C)c2nc(Cl)c(Cl)nc2c1	11.0	/	-9.2	/	/	/
Nc1nonc1-c1nc2ccccc2n1Cc1ccc(F)cc1Cl	-61.3	16.2	-27.2	25.4*	45.2*	51.0*
C/C(=C\C(=O)c1ccncc1)Nc1ccccc1O	7.8	1.5	11.5	17.8*	1.2	7.5
Cc1cc(CN(C)C(=O)c2cc(COc3ccc(F)cc3Cl)on2)n[nH]1	-11.5	-5.4	-12.4	/	/	/
COC(=O)c1ccc(C(=O)N(CCN(C)C)c2nc3c(Cl)cccc3s2)cc1	-25.1	7.4	-2.9	/	/	/
CCOC(=O)c1c(NC(=O)CSc2nnc(C)s2)sc2c1CCC(C)C2 (stereo not given)	-19.3	5.3	7.9	23.3*	24.8*	14.2
O=C(OCCN1C(=O)c2cccc3c(N4CCOCC4)ccc(c23)C1=O)c1cccc(Cl)c1	5.9	1.7	0.8	20.4*	29.1*	40.3*
O=C(OCc1nnc(-c2ccccc2)o1)c1ccc2c(c1)OCO2	-20.8	10.8	-33.0	19.6*	18.0	15.6
CN1CCC(Oc2ccccc2Sc2ccccc2)CC1	-43.4	13.6	1.9	17.6*	14.7	21.9*
COc1ccc(N2C(=O)/C(=C\c3ccco3)N=C2SCC(=O)N(C(C)C)C(C)C)cc1Cl	-11.5	5.5	-1.8	17.9*	7.7	9.8
C/C(N)=C(/C#N)C(=O)CSc1nc2ccccc2[nH]1	-19.7	-2.3	-10.3	3.0	/	/
COc1ccc(C(=O)O/N=C(\C)c2ccccc2)cc1	-7.5	-2.3	1.4	-1.9	/	/
COc1ccc(C(=O)C[n+]2cc(-c3ccc(OC)cc3)n3c2CCCC3)cc1	4.1	0.9	-1.4	/	/	/
CCC1Oc2ccc(C)cc2N(CC(=O)NCCC2=CCCCC2)C1=O (stereo not given)	5.5	8.0	5.3	19.1*	13.7	11.9
Fc1ccc(CNC(=S)Nc2ccccc2Cl)cc1	3.6	4.4	0.5	11.5	/	/
